# Compound activity: PubChem BioAssay, several laboratories
# HIV Env fusion: HIV envelope-mediated fusion inhibition; AID 651610; HeLa-JRFL Env/CEM21 cell fusion, luciferase; inhibition, % at 12.3 µM; actives 1.1% (n = 360,000);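 active = mean replicate inhibition score of at least 50 and every replicate individually at or above 50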;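 also: 0% = plate neutral controls and 100% = maraviroc near 300 nM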
# PAX8 inh HTS: inhibitors of PAX8 transcriptional activity in RMG-I cells. AID 652154. inhibition, % at 12.6 µM. RMG-I TPO-luciferase reporter, SteadyGlo, 24 h. actives 1.2% (n = 360,000);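 active = mean replicate inhibition at least 60% with every replicate also reaching 60%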;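 also: luciferase light reporting Pax8 driven TPO promoter activity; plate controls were median of neutral control wells for no effect and mitoxantrone controls for full effect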
# PfHsp90 set2: growth inhibition of yeast expressing Plasmodium Hsp90 | actives 0.32% (n = 310,000) | inhibition, % at 9.4 µM | S. cerevisiae expressing PfHsp90, BacTiter-Glo ATP, 48 h; yeast lacking PDR1 and PDR3 efflux regulators;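 active = every replicate shows inhibition above about 80%, whatever the replicate mean, limit read from the data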;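 also: 0% = DMSO neutral controls and 100% = 20 µM radicicol positive controls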
# Rtt109 Vps75: C. albicans Rtt109 histone acetyltransferase inhibition | Q5AAJ8 | purified Rtt109/Vps75, ThioGlo CoA-SH fluorescence, 4 h | inhibition, % at 34.9 µM | actives 0.16% (n = 330,000) | AID 540336;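 active = inhibition of at least 50% in every replicate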
# Target sequence (Q5AAJ8 whole entry, looked up): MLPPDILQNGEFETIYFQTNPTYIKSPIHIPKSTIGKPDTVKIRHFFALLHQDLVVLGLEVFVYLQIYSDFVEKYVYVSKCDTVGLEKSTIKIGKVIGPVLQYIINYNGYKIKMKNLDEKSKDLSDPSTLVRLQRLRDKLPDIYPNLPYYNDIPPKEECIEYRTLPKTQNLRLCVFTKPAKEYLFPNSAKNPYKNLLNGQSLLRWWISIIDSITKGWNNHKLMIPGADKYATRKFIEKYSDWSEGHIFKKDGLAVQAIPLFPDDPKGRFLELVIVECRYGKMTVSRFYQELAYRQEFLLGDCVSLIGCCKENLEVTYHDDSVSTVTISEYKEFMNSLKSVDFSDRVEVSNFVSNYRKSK
# N-glyco inh: blocks N-linked glycosylation in D54 reporter cells; reporter increase, % at 12.5 µM; actives 0.23% (n = 360,000); D54 ERlucT glycosylation luciferase reporter, 24 h; percent of 100 nM tunicamycin response; AID 588692;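 active = mean luciferase reporter signal, scaled so untreated is 0 and the glycosylation-blocking control 100, at or above a set limit in every replicate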;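 also: luciferase carries N-glycosylation sites so blocking glycosylation raises the light; 0% = median of neutral control wells and 100% = median of 100 nM tunicamycin wells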
# Arrestin-AP2 inh: blocks beta-arrestin peptide binding to AP2 adaptin. inhibition, % at 10 µM. actives 0.31% (n = 340,000). FITC-arrestin peptide / GST-AP2 beads, flow cytometry; AP2 beta2 appendage carries R879A mutation. AID 504490;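 active = inhibition above a set limit, near 3 SD of compounds lacking own fluorescence, cut at about 54% in these data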;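 also: plate controls were DMSO wells for no effect and 5 µM unlabelled arrestin peptide for full effect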
#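 System: GST-AP2 R879A glutathione beads | Also added: FITC-arrestin peptide, 50 nM | Times: 12 min plus 1 h, RT | Signal: Bead flow cytometry, FITC channel | Buffer or medium: PBS with 0.05% Tween 20 and 0.1% BSA | Read-out basis: Percent drop in bead-associated FITC signal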
# Numbers without * were called inactive; ? = inconclusive; . = no result shown; [ ] = dose if it differs, or a comment. Hits are enriched below; roughly 2.3% of the tested compounds scored in any of these assays.
SMILES,HIV Env fusion,PAX8 inh HTS,PfHsp90 set2,Rtt109 Vps75,N-glyco inh,Arrestin-AP2 inh
COc1ccc(S(=O)(=O)N(C)C[C@@H]2Oc3ccc(NC(=O)CCC(F)(F)F)cc3C(=O)N([C@H](C)CO)C[C@@H]2C)cc1,.,9.2,.,.,.,.
c1cc(SC2CCCCC2)cc(-c2nc3cnccn3c2NC2CCCCC2)c1,59.1*,-3.7,-27.0,2.3,-10.3,25.6
C[C@H](CO)N1C[C@H](C)[C@H](CN(C)CC2CC2)OCCCC[C@H](C)Oc2ccc(NS(=O)(=O)c3ccc(Cl)cc3)cc2C1=O,13.6[16.7 µM],-0.4,.,.,.,.
COc1ccc2c3c(n(C)c2c1)[C@@H](CO)N(C(=O)CC1CC1)CC31CN(C(=O)C2CCC2)C1,.,0.9,.,.,.,.
CO[C@H]1CN(C)C(=O)c2ccc(NC(=O)c3ccc(F)cc3)cc2OC[C@@H](C)N(C(=O)c2ccc(F)cc2)C[C@H]1C,-7.4[16.7 µM],-2.1,.,.,.,.
CCOc1cc(NCc2ccccc2)c2ncn(C(C)C)c2c1,48.6,76.6*,-4.9,0.1,-2.0,-4.1
CCCC(=O)N1CCC2(CC1)CN(C(=O)C1CCC1)[C@@H](CO)c1[nH]c3cc(OC)ccc3c12,.,7.4,.,.,.,.
CC(C)(C)N(Cc1ccc2c(c1)OCO2)C(=O)/C=C\S(=O)c1ccccc1 (stereo not drawn),40.7,95.3*,-9.1,8.8,-15.7,35.5
COc1cccc(/C=N/NC(=O)CC2C(=O)NN=C2C)c1O (stereo not drawn),69.8*,.,4.6,-6.2,1.6,-2.7
COc1ccc(C(=O)NC(=S)NNC(=O)c2cnccn2)cc1,.,.,94.0*,-2.7,-11.3,10.2
C[C@H]1CN([C@@H](C)CO)C(=O)c2cc(NC(=O)c3ccncc3)ccc2O[C@@H]1CN(C)S(=O)(=O)c1ccc(Cl)cc1,.,-21.9,.,.,.,.
O=C1/C(=C/c2ccc(F)cc2)SC(=S)N1CC(=O)N1CCCCC1c1cccnc1 (stereo not drawn),-0.8,69.6*,-4.5,52.7*,-6.8,5.8
C[C@H](CO)N1C[C@H](C)[C@@H](CN(C)Cc2ccc(C(F)(F)F)cc2)OCCCC[C@H](C)Oc2ccc(NC(=O)Nc3ccc(C(F)(F)F)cc3)cc2C1=O,29.4[16.7 µM],-8.9,.,.,.,.
COC(=O)CN1C(c2ccc(Cl)cc2)=Nc2ccc(Cl)cc2C1c1ccccc1 (stereo not drawn),80.3*,21.2,-18.2,-2.9,-3.6,3.1
CCCCCn1c(=O)[nH]c2cc(C(=O)N3CCN(Cc4ccc5c(c4)OCO5)CC3)ccc2c1=O,67.2*,45.0,-6.9,.,-1.3,6.9
CN(C(=O)c1cccc(NC(=O)Cc2ccc([N+](=O)[O-])cc2)c1)C1CCCCC1,-12.6,32.6,7.9,-3.6,-2.1,34.1
O=C(/C=C/c1cccs1)NC(=S)NNC(=O)c1ccccc1O,?,89.2*,28.4,.,-5.5,26.8
CC(C)C#Cc1ccc2c(c1)O[C@@H](CN(C)CC1CC1)[C@@H](C)CN([C@H](C)CO)S2(=O)=O,0.5[16.7 µM],.,.,.,.,.
C[C@@H]1CN([C@@H](C)CO)C(=O)c2cc(NC(=O)Nc3ccc(F)cc3)ccc2O[C@@H](C)CCCCO[C@H]1CN(C)Cc1ccc(C(F)(F)F)cc1,27.3[16.7 µM],83.7*,.,.,.,.
CC1(C)CC(NNCCC#N)=CC(=[N+]2CCCC2)C1,5.7,9.4,11.2,2.9,-0.9,-6.6
CO[C@H]1CN(C)C(=O)c2cc(NC(=O)C3CCCCC3)ccc2OC[C@@H](C)NC[C@@H]1C,-2.7[16.7 µM],-1.8,.,.,.,.
C[C@@H]1CN([C@H](C)CO)C(=O)c2cc(NC(=O)NC3CCCCC3)ccc2O[C@@H]1CN(C)S(=O)(=O)c1ccccc1,.,7.8,.,.,.,.
Cc1nc(SCC(=O)N(C)C2(C#N)CCCCC2)c2ccccc2n1,.,62.1*,17.5,11.7,-1.4,-2.6
Cc1cccc(-c2ccc([C@H]3[C@H]4CN(C(=O)Cc5ccccn5)CC(=O)N4[C@H]3CO)cc2)c1,.,6.6,.,.,.,.
CCC(C(=O)NCc1ccco1)N(C(=O)CNS(=O)(=O)c1ccccc1)c1ccccc1C (stereo not drawn),4.2,6.8,-50.8,3.8,-1.3,17.1
